# “Also recorded” adds a separate entry of the source.
# Assays:
# reduced WT FDTS [1] = molecular target: T1, reduced WT FDTS (Thermotoga maritima, UniProt Q9WYT0); settings: cited from earlier work
# T1 sequence (Q9WYT0 1-220): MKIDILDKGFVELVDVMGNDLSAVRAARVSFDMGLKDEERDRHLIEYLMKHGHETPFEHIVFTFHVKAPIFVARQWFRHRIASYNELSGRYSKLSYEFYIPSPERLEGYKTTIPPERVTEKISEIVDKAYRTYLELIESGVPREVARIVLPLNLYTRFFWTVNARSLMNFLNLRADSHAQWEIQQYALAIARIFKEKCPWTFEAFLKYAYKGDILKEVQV
# WT FDTS [2] = molecular target: T2, WT FDTS (Thermotoga maritima, UniProt Q9WYT0); test: Spectrophotometric titration of oxidized WT FDTS with ligand; type: binding
# reduced WT FDTS [3] = molecular target: T1, reduced WT FDTS; test: Reactivity of dUMP analogs with reduced FDTS in the presence of CH2THF; type: biochemical; settings: anaerobic, 0.1 M Tris-HCl pH 8 at 25 °C; 200 μM CH2THF; 10 mM dU or 200 μM dUMS; over four hours
# How it was run: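 Recombinant T. maritima WT enzyme, purified, converted to apo-protein with concentrated NaCl, and reconstituted with exogenous FAD after desalting. Run in anaerobic cuvettes in 0.1 M Tris-HCl, pH 8, 25 °C. To reduced enzyme, CH2THF (200 μM final) was added first, then test compound (final concentration as listed). Flavin spectra were followed by scanning spectrophotometry. The mixture was afterwards analysed by HPLC for 2′-deoxythymidine-5′-monosulfate.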
# R90A FDTS [4] = molecular target: T3, R90A FDTS (Thermotoga maritima, UniProt Q9WYT0, R90A); test: Spectrophotometric titration of R90A FDTS with ligand; type: binding
# [5] = cited from earlier work
# R90A FDTS [6] = molecular target: T3, R90A FDTS; settings: R90A variant; oxidative half-reaction with dUMP and CH2THF; cited from earlier work
# WT FDTS [7] = molecular target: T2, WT FDTS
# R174A FDTS [8] = molecular target: T4, R174A FDTS (Thermotoga maritima, UniProt Q9WYT0, R174A); settings: R174A variant; oxidative half-reaction with dUMP and CH2THF; cited from earlier work
# R174A FDTS [9] = molecular target: T4, R174A FDTS; test: Spectrophotometric titration of R174A FDTS with ligand; type: binding
# T3 sequence (Q9WYT0 whole entry R90A): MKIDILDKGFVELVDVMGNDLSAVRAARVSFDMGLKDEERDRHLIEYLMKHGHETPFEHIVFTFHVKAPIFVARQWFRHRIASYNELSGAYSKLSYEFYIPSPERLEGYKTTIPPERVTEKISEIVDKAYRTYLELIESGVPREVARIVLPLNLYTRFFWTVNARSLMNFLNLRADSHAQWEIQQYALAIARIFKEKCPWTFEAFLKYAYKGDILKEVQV
# T4 sequence (Q9WYT0 whole entry R174A): as the sequence (Q9WYT0 whole entry R90A) above, with A90R, R174A counted along it
compound,measurement,setting,value
"O=c1[nH]c(=O)n([C@H]2C[C@H](O)[C@@H](COP(=O)(O)O)O2)cc1F [5F-dUMP, 5-fluoro-2′-deoxyuridine-5′-monophosphate]",oxidation of reduced FDTS in the presence of CH2THF,reduced WT FDTS [1],cannot oxidize reduced FDTS
"O=c1ccn([C@H]2C[C@H](O)[C@@H](CO)O2)c(=O)[nH]1 [dU, 2′-Deoxyuridine]",loss of binding energy,WT FDTS [2]; dU binding to WT FDTS vs dUMP,~ 5.2 kcal/mol
same,oxidation of reduced FDTS flavin in the presence of CH2THF,reduced WT FDTS [3],failed to oxidize reduced WT FDTS; also recorded: neither dU nor dUMS cause oxidation of the reduced flavin; also recorded: No oxidation of the flavin occurred
"O=c1ccn([C@H]2C[C@H](O)[C@@H](COP(=O)(O)O)O2)c(=O)[nH]1 [dUMP, 2′-deoxyuridine-5′-monophosphate]",Kd,"WT FDTS [2]; Kd, WT FDTS, 0.1 M Tris-HCl, pH 8 at 25 °C, estimate from fitting to Eq. 1",~0.03 µM
same,Kd,R90A FDTS [4],14 ± 2 µM
same,loss of binding energy,R90A FDTS [4]; dUMP binding to R90A FDTS vs WT,~ 4.0 kcal/mol
same,pKa for N3 of dUMP,[5]; aqueous solution,9.3
same,pKa of anionic phosphate oxygen of dUMP,"[5]; phosphate oxygen, reference not given",about 7
same,"rate constant for flavin oxidation, fold smaller than wild-type FDTS",R90A FDTS [6],8 fold
same,pKa of N3 of dUMP bound to FDTS,"WT FDTS [7]; bound to WT FDTS, by the interaction of R174",below 8
same,stabilization of the N3 anion of bound dUMP by R174,WT FDTS [7]; fully ionized at pH 8,at least 2.8 kcal mol^−1
same,"rate constant for flavin oxidation, fold smaller than wild-type FDTS",R174A FDTS [8],3000 fold
same,Kd,R174A FDTS [9],109 ± 6 µM
same,loss of binding energy,R174A FDTS [9]; dUMP binding to R174A FDTS vs WT,~ 5.4 kcal/mol
"O=c1ccn([C@H]2C[C@H](O)[C@@H](COS(=O)(=O)O)O2)c(=O)[nH]1 [dUMS, 2′-deoxyuridine-5′-monosulfate]",oxidation of reduced FDTS flavin in the presence of CH2THF,reduced WT FDTS [3],unable to oxidize reduced FDTS; also recorded: failed to oxidize reduced FDTS; also recorded: neither dU nor dUMS cause oxidation of the reduced flavin; also recorded: No oxidation of the flavin occurred
